Measured values taken from ChEMBL document CHEMBL4396878, “Mechanisms of Specific versus Nonspecific Interactions of Aggregation-Prone Inhibitors and Attenuators” (J Med Chem, 2019).
Activity calls are given as the source filed them. The calls are words filed in the database; no cut-off is given here.

Legend:
[1] = Binding affinity to Triton-X 100 assessed as aggregate formation at 1:1 ratio of Triton-X 100 to compound by dynamic light scattering analysis
Procedure, shortened: (§1)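 Dynamic light scattering in NMR buffer, samples filtered through 0.22 μm and centrifuged 5 min at 13 500 rpm before measurement. Autocorrelation accumulated 150 s at a 173° scattering angle, in replicates of 3–5, with water viscosity used in analysis; intensity or volume size distributions reported.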

[2] = Aggregation property of the compound assessed as change in chemical shift by 1H-NMR analysis; assay type: physicochemical
Procedure, shortened: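 Line widths, chemical shifts and peak intensities tracked; CAC taken as the concentration where intensities deviate from linear dependence, or, for line width, the minimal concentration that increases peak width.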

[3] = molecular target: T1, Rap guanine nucleotide exchange factor 3 (Homo sapiens) (UniProt O95398); assay: Binding affinity to human EPAC1 cAMP binding domain (149 to 318 residues) at 100 uM in presence of triton X-100 by [15N-1H]HSQC spectroscopic analysis
T1 sequence (whole entry): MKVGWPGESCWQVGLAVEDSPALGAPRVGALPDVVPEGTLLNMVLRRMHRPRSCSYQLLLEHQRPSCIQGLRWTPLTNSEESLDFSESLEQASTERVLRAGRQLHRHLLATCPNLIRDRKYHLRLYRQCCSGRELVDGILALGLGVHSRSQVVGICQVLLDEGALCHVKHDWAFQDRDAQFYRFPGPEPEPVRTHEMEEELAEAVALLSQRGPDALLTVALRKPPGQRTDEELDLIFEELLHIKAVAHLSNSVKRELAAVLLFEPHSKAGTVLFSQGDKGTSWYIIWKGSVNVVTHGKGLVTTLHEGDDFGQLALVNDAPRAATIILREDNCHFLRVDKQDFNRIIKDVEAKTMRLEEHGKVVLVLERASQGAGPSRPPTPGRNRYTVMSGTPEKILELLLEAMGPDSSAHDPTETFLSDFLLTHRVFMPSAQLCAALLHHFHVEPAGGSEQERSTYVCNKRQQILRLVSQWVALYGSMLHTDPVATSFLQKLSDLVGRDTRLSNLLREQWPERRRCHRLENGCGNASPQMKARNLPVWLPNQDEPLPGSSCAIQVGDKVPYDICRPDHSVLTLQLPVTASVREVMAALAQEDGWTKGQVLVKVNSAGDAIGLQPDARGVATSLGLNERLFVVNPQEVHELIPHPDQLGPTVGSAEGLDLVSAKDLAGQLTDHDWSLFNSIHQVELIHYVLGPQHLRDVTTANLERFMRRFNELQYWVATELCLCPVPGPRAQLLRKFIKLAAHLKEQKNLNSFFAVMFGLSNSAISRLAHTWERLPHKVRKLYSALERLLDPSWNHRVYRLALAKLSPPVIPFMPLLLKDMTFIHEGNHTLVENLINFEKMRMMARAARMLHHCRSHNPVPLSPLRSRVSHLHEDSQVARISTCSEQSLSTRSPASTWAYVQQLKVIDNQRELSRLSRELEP

[4] = Binding affinity to Triton-X 100 assessed as aggregate formation at 1:2 ratio of Triton-X 100 to compound by dynamic light scattering analysis; procedure, shortened: as §1
[5] = Binding affinity to Triton-X 100 assessed as intra-molecular cross relaxation at 100 uM by NOESY spectra analysis
Procedure, shortened: (§2)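 2D NOESY and ROESY of 100 μM ESI with 0.025% Triton X-100 or 500 μM ESI with 0.05% Triton X-100; 2K × 512 complex points, 12 ppm spectral width centred at 4.7 ppm, intra- and intermolecular cross-peaks mapped.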

[6] = Binding affinity to Triton-X 100 assessed as inter-molecular cross relaxation at 100 uM by NOESY spectra analysis; procedure, shortened: as §2
[7] = Binding affinity to Triton-X 100 assessed as intra-molecular saturation transfer at 100 uM at 6.61 ppm by STD spectra analysis
Procedure, shortened: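 STD NMR, saturation by a train of 40 Gaussian pulses of 50 ms each; selective on-resonance irradiation at the stated ppm (TX at 7.48 ppm), off-resonance at 30 ppm, interleaved and subtracted by phase cycling. 32K points, 16 ppm width centred at 4.7 ppm, 256 scans, 16 dummy scans, 0.1 s recycle delay (~15 min); 3 Hz exponential line broadening.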

[8] = molecular target: T1, Rap guanine nucleotide exchange factor 3 (Homo sapiens); assay: Binding affinity to human EPAC1 cAMP binding domain (149 to 318 residues) assessed as intensity loss using aggregate form of compound by [15N-1H]HSQC spectroscopic analysis
[9] = molecular target: T2, Rap guanine nucleotide exchange factor 3 (Homo sapiens, UniProt O95398); assay: Inhibition of 8-NBD-cAMP binding to human EPAC1 cAMP binding domain (149 to 318 residues) by fluorescence assay
T2 sequence (O95398 whole entry): T1 sequence (whole entry)

[10] = molecular target: T1, Rap guanine nucleotide exchange factor 3 (Homo sapiens); assay: Binding affinity to human EPAC1 cAMP binding domain (149 to 318 residues) assessed as peak size at 50 to 200 uM by dynamic light scattering analysis; procedure, shortened: as §1
[11] = Binding affinity to Triton-X 100 assessed as change in chemical shift for aggregate formation at 100 to 300 uM by 1H-NMR analysis
[12] = Binding affinity to Triton-X 100 assessed as line broadening at 100 to 300 uM by 1H-NMR analysis
Albumin [13] = molecular target: T3, Albumin (Homo sapiens, UniProt P02768); assay: Binding affinity to human serum albumin assessed as line broadening at 100 uM by 1D 1H NMR analysis
Albumin [14] = molecular target: T3, Albumin; assay: Displacement of [13C]oleic acid from human serum albumin by CH-HSQC spectra analysis
Procedure, shortened: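 Fatty-acid-free recombinant HSA at 250 μM in sodium phosphate buffer (20 mM NaPO4, pH 7.6, 50 mM NaCl, D2O), 37 °C for 30 min. 13C-oleic acid (100 mM stock in DMSO-d6, warmed to 50 °C for 10 min) added to 1.5 mM, then 2 h at 37 °C. CH-HSQC at 298 K; loss of site-specific cross-peaks A–H scored.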

Albumin [15] = molecular target: T3, Albumin; assay: Displacement of dansylated arginine from human serum albumin by fluorescence assay; conditions: read-out: Kd(app)
Procedure, shortened: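 Competition of ligand against 100 μM dansyl-arginine (Sudlow site 1, 1:1 stoichiometry) bound to 2.5 μM HSA. Excitation 370 nm, emission 460 nm. Apparent Kd fitted by Wang's method using least squares, assuming no other ligand sites on HSA, so treated as a maximum apparent value.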

Albumin [16] = molecular target: T3, Albumin; assay: Binding affinity to human serum albumin assessed as inhibition of compound aggregation at 500 uM by surface plasmon resonance analysis
[17] = molecular target: T1, Rap guanine nucleotide exchange factor 3 (Homo sapiens); assay: Binding affinity to human EPAC1 cAMP binding domain (149 to 318 residues) assessed as increase in peak intensity at 100 uM in presence of human serum albumin by [15N-1H]HSQC spectroscopic analysis relative to control
[18] = molecular target: T1, Rap guanine nucleotide exchange factor 3 (Homo sapiens); assay: Binding affinity to human EPAC1 cAMP binding domain (149 to 318 residues) assessed as change in chemical shift at 100 uM in presence of human serum albumin by [15N-1H]HSQC spectroscopic analysis relative to compound alone

T3 sequence (P02768 whole entry): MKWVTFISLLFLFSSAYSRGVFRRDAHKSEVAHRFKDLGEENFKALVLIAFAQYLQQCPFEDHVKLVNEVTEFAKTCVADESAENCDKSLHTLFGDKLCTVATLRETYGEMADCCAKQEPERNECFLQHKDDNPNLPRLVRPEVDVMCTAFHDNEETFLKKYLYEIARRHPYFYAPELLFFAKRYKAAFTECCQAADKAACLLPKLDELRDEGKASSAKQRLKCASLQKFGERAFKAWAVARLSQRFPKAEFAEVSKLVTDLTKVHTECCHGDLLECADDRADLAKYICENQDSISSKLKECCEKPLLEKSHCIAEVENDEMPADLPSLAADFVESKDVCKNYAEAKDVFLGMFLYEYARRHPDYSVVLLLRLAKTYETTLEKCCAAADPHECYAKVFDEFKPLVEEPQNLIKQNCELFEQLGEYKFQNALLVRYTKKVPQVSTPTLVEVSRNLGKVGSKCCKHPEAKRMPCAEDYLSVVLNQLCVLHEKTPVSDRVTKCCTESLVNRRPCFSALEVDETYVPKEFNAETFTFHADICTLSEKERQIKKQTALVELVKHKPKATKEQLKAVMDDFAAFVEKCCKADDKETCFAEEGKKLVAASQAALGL

Activity [1]: inactive
Activity [2]: Not Active
Activity [3]: Active
Activity [4]: Active
Activity [7]: Active
Activity [8]: Active
Kd [9]: 20 µM
Activity [10]: < 5 nm
Activity [11]: Active
Activity [12]: Active
Activity (Albumin [13]): Active
Activity (Albumin [14]): Active
Kd (Albumin [15]): 230 nM
inhibition (INH) (Albumin [16]): Not Active
Activity [17]: 44%
Activity [18]: < 30%
Compound: CC(C)(C)c1cc(C(=O)/C(C#N)=N/Nc2cccc(Cl)c2)no1
Activity [5]: Active
Activity [6]: Active
